Tests used:
Format in all cases: functional
Plasmodium berghei [1] = assay: Antimalarial activity against Plasmodium berghei ANKA infected in C57BL/6J mouse assessed as decrease of parasitemia level at 5 mg/kg, po administered after 24 hrs post infection measured after 3 days in presence of 15 mg/kg of mefloquine hydrochloride relative to control; design: scale not given: the % may be the effect or the level left
In short: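 Male C57BL/6J mice, 5 weeks old and about 20 g, were infected with P. berghei ANKA (2 × 10⁷ parasitized erythrocytes). At 24 h they got one 200 μL oral dose: 5 mg/kg trioxane plus 15 mg/kg mefloquine hydrochloride in 7:3 Tween 80/ethanol diluted with water. Blood parasitemia was read on day 3 post-infection as % suppression versus untreated infected mice. Four mice per group.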

Plasmodium berghei [2] = assay: Antimalarial activity against Plasmodium berghei ANKA infected in C57BL/6J mouse assessed as increase of host survival days at 5 mg/kg, po administered after 24 hrs post infection in presence of 15 mg/kg of mefloquine hydrochloride (reference value: 6.5 days)
Plasmodium berghei [3] = assay: Antimalarial activity against Plasmodium berghei ANKA infected in C57BL/6J mouse assessed as parasitemia level at 5 mg/kg, po administered after 24 hrs post infection measured after 30 days in presence of 15 mg/kg of mefloquine hydrochloride relative to control
Plasmodium berghei [4] = assay: Antimalarial activity against Plasmodium berghei ANKA infected in C57BL/6J mouse assessed as decrease of parasitemia level at 15 mg/kg, po administered after 24 hrs post infection measured after 3 days relative to control; design: scale not given: the % may be the effect or the level left
In short: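 Male C57BL/6J mice, 5 weeks old and about 20 g, were infected with P. berghei ANKA at 2 × 10⁷ parasitized erythrocytes. At 24 h post-infection, 4 mice per group received a single oral 200 μL dose in 7:3 Tween 80/ethanol diluted in deionized water. The dose was trioxane 5 mg/kg with mefloquine hydrochloride 15 mg/kg. Parasitemia suppression was read on day 3 versus untreated infected mice.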

Plasmodium berghei [5] = assay: Antimalarial activity against Plasmodium berghei ANKA infected in C57BL/6J mouse assessed as increase of host survival days at 15 mg/kg, po administered after 24 hrs post infection (reference value: 6.5 days)

Q: Which results are given for `C[C@H]1[C@@H]([C@H](O)C[C@H]2O[C@@H]3O[C@@]4(C)CC[C@H]5[C@H](C)CC[C@@H]([C@H]2C)[C@@]35OO4)O[C@@H]2O[C@@]3(C)CC[C@H]4[C@H](C)CC[C@@H]1[C@@]24OO3`?
A: Activity (Plasmodium berghei [1]): >99.9%; Survival (Plasmodium berghei [2]): 24.8 days

Q: For `C[C@H]1[C@@H]([C@@H](O)C[C@H]2O[C@@H]3O[C@@]4(C)CC[C@H]5[C@H](C)CC[C@@H]([C@H]2C)[C@@]35OO4)O[C@@H]2O[C@@]3(C)CC[C@H]4[C@H](C)CC[C@@H]1[C@@]24OO3`, which Activity (Plasmodium berghei [1]) is on record?
A: >99.9%

Q: And the Survival (Plasmodium berghei [2])?
A: 25 days

Q: How did the Activity (Plasmodium berghei [1]) turn out when `C[C@H]1[C@@H]([C@H](C[C@H]2O[C@@H]3O[C@@]4(C)CC[C@H]5[C@H](C)CC[C@@H]([C@H]2C)[C@@]35OO4)OC(=O)Nc2ccccc2)O[C@@H]2O[C@@]3(C)CC[C@H]4[C@H](C)CC[C@@H]1[C@@]24OO3` was run?
A: >99.9%

Q: And the Survival (Plasmodium berghei [2])?
A: 17 days

Q: For `C[C@H]1[C@@H]([C@H](C[C@H]2O[C@@H]3O[C@@]4(C)CC[C@H]5[C@H](C)CC[C@@H]([C@H]2C)[C@@]35OO4)OC(=O)Nc2cccc(F)c2)O[C@@H]2O[C@@]3(C)CC[C@H]4[C@H](C)CC[C@@H]1[C@@]24OO3`, which Activity (Plasmodium berghei [1]) is on record?
A: >99.9%

Q: And the Survival (Plasmodium berghei [2])?
A: 20.3 days

Q: How did the Activity (Plasmodium berghei [1]) turn out when `C[C@H]1[C@@H]([C@H](C[C@H]2O[C@@H]3O[C@@]4(C)CC[C@H]5[C@H](C)CC[C@@H]([C@H]2C)[C@@]35OO4)OC(=O)Nc2ccc(F)cc2)O[C@@H]2O[C@@]3(C)CC[C@H]4[C@H](C)CC[C@@H]1[C@@]24OO3` was run?
A: >99.9%

Q: And the Survival (Plasmodium berghei [2])?
A: 18.8 days

Q: Which results are given for `Cc1cc(NC(=O)O[C@@H](C[C@H]2O[C@@H]3O[C@@]4(C)CC[C@H]5[C@H](C)CC[C@@H]([C@H]2C)[C@@]35OO4)[C@H]2O[C@@H]3O[C@@]4(C)CC[C@H]5[C@H](C)CC[C@@H]([C@H]2C)[C@@]35OO4)ccc1F`?
A: Activity (Plasmodium berghei [1]): >99.9%; Survival (Plasmodium berghei [2]): 13.5 days

Q: What does the source list for `C[C@H]1[C@@H]([C@H](C[C@H]2O[C@@H]3O[C@@]4(C)CC[C@H]5[C@H](C)CC[C@@H]([C@H]2C)[C@@]35OO4)OC(=O)Nc2ccc(F)c(F)c2)O[C@@H]2O[C@@]3(C)CC[C@H]4[C@H](C)CC[C@@H]1[C@@]24OO3`?
A: Activity (Plasmodium berghei [3]): 8%; Activity (Plasmodium berghei [1]): >99.9%; Survival (Plasmodium berghei [2]): 25.5 days

Q: What does the source list for `C[C@H]1[C@@H]([C@H](C[C@H]2O[C@@H]3O[C@@]4(C)CC[C@H]5[C@H](C)CC[C@@H]([C@H]2C)[C@@]35OO4)OC(=O)Nc2cc(F)cc(F)c2)O[C@@H]2O[C@@]3(C)CC[C@H]4[C@H](C)CC[C@@H]1[C@@]24OO3`?
A: Activity (Plasmodium berghei [1]): >99.9%; Survival (Plasmodium berghei [2]): 21.8 days

Q: What does the source list for `C[C@H]1[C@@H]([C@H](C[C@H]2O[C@@H]3O[C@@]4(C)CC[C@H]5[C@H](C)CC[C@@H]([C@H]2C)[C@@]35OO4)OC(=O)Nc2cccc(C(F)(F)F)c2)O[C@@H]2O[C@@]3(C)CC[C@H]4[C@H](C)CC[C@@H]1[C@@]24OO3`?
A: Activity (Plasmodium berghei [1]): >99.9%; Survival (Plasmodium berghei [2]): 18 days

Q: With `C[C@H]1[C@@H]([C@H](C[C@H]2O[C@@H]3O[C@@]4(C)CC[C@H]5[C@H](C)CC[C@@H]([C@H]2C)[C@@]35OO4)OC(=O)Nc2ccc(C(F)(F)F)cc2)O[C@@H]2O[C@@]3(C)CC[C@H]4[C@H](C)CC[C@@H]1[C@@]24OO3` as the molecule, how does the Activity (Plasmodium berghei [1]) read?
A: >99.9%

Q: And the Survival (Plasmodium berghei [2])?
A: 10.8 days

Q: `C[C@H]1[C@@H]([C@H](C[C@H]2O[C@@H]3O[C@@]4(C)CC[C@H]5[C@H](C)CC[C@@H]([C@H]2C)[C@@]35OO4)OC(=O)Nc2ccc(F)c(Cl)c2)O[C@@H]2O[C@@]3(C)CC[C@H]4[C@H](C)CC[C@@H]1[C@@]24OO3` was tested. Which Activity (Plasmodium berghei [3]) did it give?
A: 8%

Q: And the Activity (Plasmodium berghei [1])?
A: >99.9%

Q: What about the Survival (Plasmodium berghei [2]) of the same molecule?
A: 24.8 days

Q: How did the Activity (Plasmodium berghei [3]) turn out when `C[C@H]1[C@@H]([C@H](C[C@H]2O[C@@H]3O[C@@]4(C)CC[C@H]5[C@H](C)CC[C@@H]([C@H]2C)[C@@]35OO4)OC(=O)Nc2cccc(Cl)c2)O[C@@H]2O[C@@]3(C)CC[C@H]4[C@H](C)CC[C@@H]1[C@@]24OO3` was run?
A: 8%

Q: And the Activity (Plasmodium berghei [1])?
A: >99.9%

Q: And the Survival (Plasmodium berghei [2])?
A: 26.8 days

Q: How did the Activity (Plasmodium berghei [1]) turn out when `C[C@H]1[C@@H]([C@H](C[C@H]2O[C@@H]3O[C@@]4(C)CC[C@H]5[C@H](C)CC[C@@H]([C@H]2C)[C@@]35OO4)OC(=O)Nc2ccc(Cl)cc2)O[C@@H]2O[C@@]3(C)CC[C@H]4[C@H](C)CC[C@@H]1[C@@]24OO3` was run?
A: >99.9%

Q: And the Survival (Plasmodium berghei [2])?
A: 18.3 days

Q: `C[C@H]1[C@@H]([C@H](C[C@H]2O[C@@H]3O[C@@]4(C)CC[C@H]5[C@H](C)CC[C@@H]([C@H]2C)[C@@]35OO4)OC(=O)Nc2ccc(Br)cc2)O[C@@H]2O[C@@]3(C)CC[C@H]4[C@H](C)CC[C@@H]1[C@@]24OO3` was tested. Which Activity (Plasmodium berghei [1]) did it give?
A: >99.9%

Q: And the Survival (Plasmodium berghei [2])?
A: 12.5 days

Q: `C[C@H]1[C@@H]([C@H](C[C@H]2O[C@@H]3O[C@@]4(C)CC[C@H]5[C@H](C)CC[C@@H]([C@H]2C)[C@@]35OO4)OC(=O)Nc2ccc(C#N)cc2)O[C@@H]2O[C@@]3(C)CC[C@H]4[C@H](C)CC[C@@H]1[C@@]24OO3` was tested. Which Activity (Plasmodium berghei [1]) did it give?
A: >99.9%

Q: And the Survival (Plasmodium berghei [2])?
A: 17.8 days

Q: Which Activity (Plasmodium berghei [1]) does the source give for `C[C@H]1[C@@H]([C@H](C[C@H]2O[C@@H]3O[C@@]4(C)CC[C@H]5[C@H](C)CC[C@@H]([C@H]2C)[C@@]35OO4)OC(=O)Nc2ccc([N+](=O)[O-])cc2)O[C@@H]2O[C@@]3(C)CC[C@H]4[C@H](C)CC[C@@H]1[C@@]24OO3` here?
A: >99.9%

Q: What about the Survival (Plasmodium berghei [2]) of the same molecule?
A: 22 days

Q: Which results are given for `OC(c1cc(C(F)(F)F)nc2c(C(F)(F)F)cccc12)C1CCCCN1` (configuration not stated) [MEFLOQUINE]?
A: Activity (Plasmodium berghei [4]): >99.9%; Survival (Plasmodium berghei [5]): 20.3 days

Reference: ChEMBL document CHEMBL3120094, “The survival times of malaria-infected mice are prolonged more by several new two-carbon-linked artemisinin-derived dimer carbamates than by the trioxane antimalarial drug artemether” (2014)
